Legend:
[1] = biological target: T1, Protein deacetylase HDAC6 (Homo sapiens) (UniProt Q9UBN7); assay: Inhibition of HDAC6 in human HuH7-luc/neo cells assessed as ratio of alphaTubK40ac content to the content of unmodified alpha-tubulin at 1 uM incubated for 24 hrs by Western blot analysis relative to control; assay type: cell-based
T1 sequence (whole entry): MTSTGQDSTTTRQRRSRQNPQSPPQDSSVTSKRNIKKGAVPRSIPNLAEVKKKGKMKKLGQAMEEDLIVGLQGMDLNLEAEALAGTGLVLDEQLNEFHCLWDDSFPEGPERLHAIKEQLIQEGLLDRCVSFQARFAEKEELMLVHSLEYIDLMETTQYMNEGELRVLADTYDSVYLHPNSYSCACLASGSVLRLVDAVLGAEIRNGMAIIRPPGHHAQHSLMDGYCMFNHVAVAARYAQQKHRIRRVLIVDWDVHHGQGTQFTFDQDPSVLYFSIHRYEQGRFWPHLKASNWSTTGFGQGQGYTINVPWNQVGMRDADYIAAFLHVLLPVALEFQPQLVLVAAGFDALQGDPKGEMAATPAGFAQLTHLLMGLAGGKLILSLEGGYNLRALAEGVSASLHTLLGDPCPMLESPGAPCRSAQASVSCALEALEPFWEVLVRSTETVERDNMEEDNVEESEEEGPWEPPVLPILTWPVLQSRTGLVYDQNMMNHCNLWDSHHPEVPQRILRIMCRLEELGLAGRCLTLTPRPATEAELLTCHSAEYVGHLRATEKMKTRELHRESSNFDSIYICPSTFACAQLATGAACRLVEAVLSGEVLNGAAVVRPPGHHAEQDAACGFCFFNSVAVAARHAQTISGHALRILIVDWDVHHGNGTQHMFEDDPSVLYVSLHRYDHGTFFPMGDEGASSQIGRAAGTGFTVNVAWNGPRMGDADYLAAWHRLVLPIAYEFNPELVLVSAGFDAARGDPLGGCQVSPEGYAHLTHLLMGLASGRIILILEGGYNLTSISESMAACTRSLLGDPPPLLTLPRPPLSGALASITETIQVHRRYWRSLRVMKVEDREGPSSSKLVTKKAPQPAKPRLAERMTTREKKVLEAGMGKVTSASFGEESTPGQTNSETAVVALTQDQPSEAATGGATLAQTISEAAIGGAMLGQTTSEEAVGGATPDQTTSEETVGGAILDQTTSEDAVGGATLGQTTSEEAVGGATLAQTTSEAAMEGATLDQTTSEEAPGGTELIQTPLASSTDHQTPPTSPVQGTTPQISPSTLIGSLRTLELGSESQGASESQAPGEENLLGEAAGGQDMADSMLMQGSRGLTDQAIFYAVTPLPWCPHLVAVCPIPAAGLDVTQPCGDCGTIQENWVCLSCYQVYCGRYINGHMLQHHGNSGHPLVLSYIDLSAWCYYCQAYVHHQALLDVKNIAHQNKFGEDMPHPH
Outline: (§1)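 Huh7-luc/neo cells were dosed after 24 h at 40-50% monolayer and exposed to compound for 24 h at 37 °C in 5% CO2. For α-tubulin and SMC3, cells were PBS-washed and lysed. Histone H3 was acid-extracted: TEB buffer with 0.5% Triton X-100, then 0.2 M HCl overnight at 4 °C, then neutralized. Western blots were blocked in 5% milk/PBST with overnight primary antibody at 4 °C. Values are acetylated/total normalized ratios versus control.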

Hepatitis C virus = assay: Antiviral activity against HCV infected in human HuH7-luc/neo cells assessed as inhibition of viral replicon propagation incubated for 3 days by luciferase reporter gene assay; assay type: functional, organism-based, Hepacivirus hominis; conditions: 72 h
Outline: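 Huh7-luc/neo cells carrying a full-length HCV replicon with a luciferase gene. Cells were reseeded without G418 and dosed at 30-40% monolayer (48 h) over a range of concentrations. Incubation was 72 h at 37 °C in 5% CO2. Cells were then PBS-washed and lysed, and luciferase chemiluminescence was read. EC50 is the mean and standard deviation of at least four independent experiments.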

[2] = biological target: T1, Protein deacetylase HDAC6 (Homo sapiens); assay: Inhibition of HDAC6 in human HuH7-luc/neo cells assessed as ratio of alphaTubK40ac content to the content of unmodified alpha-tubulin at 3 uM incubated for 24 hrs by Western blot analysis relative to control; assay type: cell-based; outline: as §1
[3] = biological target: T2, Histone deacetylase 1/2/3 (Homo sapiens) (UniProt Q13547+O15379+Q92769); assay: Inhibition of HDAC1/2/3 in human HuH7-luc/neo cells assessed as ratio of H3K9/14ac content to the content of unmodified histone H3 at 1 uM incubated for 24 hrs by Western blot analysis relative to control; assay type: cell-based; outline: as §1
[4] = biological target: T2, Histone deacetylase 1/2/3 (Homo sapiens); assay: Inhibition of HDAC1/2/3 in human HuH7-luc/neo cells assessed as ratio of H3K9/14ac content to the content of unmodified histone H3 at 3 uM incubated for 24 hrs by Western blot analysis relative to control; assay type: cell-based; outline: as §1
[5] = Cytotoxicity against human HuH7 cells assessed as reduction in cell viability incubated for 3 days by MTT assay; assay type: cell-based, Huh-7
Outline: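 Huh7 cells were reseeded and dosed over a range of concentrations after 24 h (30-40% monolayer). Incubation was three days at 37 °C in 5% CO2, and viability was read by MTT. CC50 is the mean and standard deviation of at least six independent experiments.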

[6] = Therapeutic index, ratio of CC50 for human HuH7 cells to EC50 for HCV infected in human HuH7-luc/neo cells; assay type: toxicity, cell-based; conditions: HuH7 cells (CC50) and HCV-infected HuH7-luc/neo cells (EC50)
[7] = biological target: T3, Histone deacetylase 8 (Homo sapiens) (UniProt Q9BY41); assay: Inhibition of HDAC8 in human HuH7-luc/neo cells assessed as ratio of SMC3K105/106ac content to the content of unmodified SMC3 at 3 uM incubated for 24 hrs by Western blot analysis relative to control; assay type: cell-based; outline: as §1
T3 sequence (whole entry): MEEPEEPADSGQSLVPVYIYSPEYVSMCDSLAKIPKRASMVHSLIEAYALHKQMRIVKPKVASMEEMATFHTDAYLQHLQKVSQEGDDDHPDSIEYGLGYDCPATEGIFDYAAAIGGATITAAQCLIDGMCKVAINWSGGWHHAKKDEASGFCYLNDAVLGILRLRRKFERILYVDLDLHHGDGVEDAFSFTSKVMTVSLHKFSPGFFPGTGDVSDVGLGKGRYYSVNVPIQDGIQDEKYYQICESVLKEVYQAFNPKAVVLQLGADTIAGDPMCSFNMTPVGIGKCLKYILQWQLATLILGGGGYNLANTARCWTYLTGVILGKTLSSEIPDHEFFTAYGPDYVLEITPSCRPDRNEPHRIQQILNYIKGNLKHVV

[8] = biological target: T3, Histone deacetylase 8 (Homo sapiens); assay: Inhibition of HDAC8 in human HuH7-luc/neo cells assessed as ratio of SMC3K105/106ac content to the content of unmodified SMC3 at 10 uM incubated for 24 hrs by Western blot analysis relative to control; assay type: cell-based; outline: as §1
[9] = biological target: T3, Histone deacetylase 8 (Homo sapiens); assay: Inhibition of HDAC8 in human HuH7-luc/neo cells assessed as ratio of SMC3K105/106ac content to the content of unmodified SMC3 at 0.1 uM incubated for 24 hrs by Western blot analysis relative to control; assay type: cell-based; outline: as §1
[10] = biological target: T3, Histone deacetylase 8 (Homo sapiens); assay: Inhibition of HDAC8 in human HuH7-luc/neo cells assessed as ratio of SMC3K105/106ac content to the content of unmodified SMC3 at 1 uM incubated for 24 hrs by Western blot analysis relative to control; assay type: cell-based; outline: as §1
[11] = biological target: T3, Histone deacetylase 8 (Homo sapiens); assay: Inhibition of HDAC8 in human HuH7-luc/neo cells assessed as ratio of SMC3K105/106ac content to the content of unmodified SMC3 at 0.3 uM incubated for 24 hrs by Western blot analysis relative to control; assay type: cell-based; outline: as §1
[12] = biological target: T1, Protein deacetylase HDAC6 (Homo sapiens); assay: Inhibition of HDAC6 in human HuH7-luc/neo cells assessed as ratio of alphaTubK40ac content to the content of unmodified alpha-tubulin at 0.3 uM incubated for 24 hrs by Western blot analysis relative to control; assay type: cell-based; outline: as §1
[13] = biological target: T2, Histone deacetylase 1/2/3 (Homo sapiens); assay: Inhibition of HDAC1/2/3 in human HuH7-luc/neo cells assessed as ratio of H3K9/14ac content to the content of unmodified histone H3 at 0.3 uM incubated for 24 hrs by Western blot analysis relative to control; assay type: cell-based; outline: as §1

COc1ccccc1/C=C/C(=O)NO
fold change (FC) [1]: 0.75
EC50 (Hepatitis C virus): 1.1 µM
fold change (FC) [2]: 1.45
fold change (FC) [3]: 1.16
fold change (FC) [4]: 1.56
CC50 at 72 h [5]: 30 µM
selectivity ratio [6]: 27

O=C(/C=C/c1cccc(OCCc2ccccc2)c1)NO
fold change (FC) [1]: 3.53
EC50 (Hepatitis C virus): 0.3 µM
fold change (FC) [2]: 4.34
fold change (FC) [7]: 0.7
fold change (FC) [3]: 8.55
fold change (FC) [4]: 11.2
CC50 at 72 h [5]: 12 µM
selectivity ratio [6]: 41
fold change (FC) [8]: 0.58

O=C(/C=C/c1ccccc1OCc1ccccc1)NO
fold change (FC) [9]: 1.51
fold change (FC) [1]: 2.46
EC50 (Hepatitis C virus): 0.25 µM
fold change (FC) [2]: 1.99
fold change (FC) [7]: 2.16
fold change (FC) [3]: 0.95
fold change (FC) [4]: 1.48
CC50 at 72 h [5]: 31 µM
fold change (FC) [10]: 1.61
selectivity ratio [6]: 120
fold change (FC) [8]: 3.14
fold change (FC) [11]: 1.19

O=C(/C=C/c1cccc(Oc2ccccc2)c1)NO
fold change (FC) [1]: 2.58
EC50 (Hepatitis C virus): 0.4 µM
fold change (FC) [2]: 3.79
fold change (FC) [7]: 0.54
fold change (FC) [3]: 1.75
fold change (FC) [12]: 1.54
fold change (FC) [4]: 1.9
CC50 at 72 h [5]: 20 µM
fold change (FC) [13]: 1.27
selectivity ratio [6]: 50
fold change (FC) [8]: 1.02

O=C(/C=C/c1ccccc1OCCOc1ccccc1)NO
fold change (FC) [9]: 1.58
fold change (FC) [1]: 0.5
EC50 (Hepatitis C virus): 0.37 µM
fold change (FC) [2]: 0.69
fold change (FC) [7]: 3.18
fold change (FC) [3]: 1.47
fold change (FC) [4]: 1.94
CC50 at 72 h [5]: 45 µM
fold change (FC) [10]: 2.14
selectivity ratio [6]: 120
fold change (FC) [8]: 2.87
fold change (FC) [11]: 2.07

O=C(/C=C/c1ccc(OCc2ccccc2)cc1)NO
fold change (FC) [1]: 4.92
EC50 (Hepatitis C virus): 0.042 µM
fold change (FC) [2]: 8.86
fold change (FC) [7]: 0.93
fold change (FC) [3]: 4.23
fold change (FC) [12]: 1.63
fold change (FC) [4]: 4.83
CC50 at 72 h [5]: 9.9 µM
selectivity ratio [6]: 240
fold change (FC) [8]: 0.67

COc1ccc(/C=C/C(=O)NO)cc1
fold change (FC) [1]: 3.57
EC50 (Hepatitis C virus): 0.56 µM
fold change (FC) [2]: 5.1
fold change (FC) [3]: 1.35
fold change (FC) [12]: 0.55
fold change (FC) [4]: 1.85
CC50 at 72 h [5]: 15 µM
selectivity ratio [6]: 27

O=C(/C=C/c1ccc(Oc2ccccc2)cc1)NO
fold change (FC) [1]: 2.22
EC50 (Hepatitis C virus): 0.054 µM
fold change (FC) [2]: 2.58
fold change (FC) [7]: 0.83
fold change (FC) [3]: 1.69
fold change (FC) [12]: 2.09
fold change (FC) [4]: 2.58
CC50 at 72 h [5]: 20 µM
fold change (FC) [13]: 1.53
selectivity ratio [6]: 370
fold change (FC) [8]: 0.73
